Screening results as filed in PubChem.
MrgX1 allo act: allosterically activates human MrgX1 receptor signaling; Q96LB2; MrgX1-HEK293, Fluo-4 calcium flux, FDSS; stronger effect = higher value; B-score at 10 µM; 310,000 tested, 0.63% active;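 active = plate-corrected calcium response at least 3 library SD above typical, normal starting fluorescence, not activating the receptor alone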;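 note: compound read alongside a low EC10 to EC30 dose of BAM8-22 agonist; peak minus trough fluorescence over baseline measured at the second addition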
PHOSPHO1 inh: blocks human PHOSPHO1 phosphatase activity. Q8TCT1. recombinant PHOSPHO1, absorbance phosphatase assay. inhibition, % at 13.3 µM. 290,000 tested, 1.1% active. AID 1565; in the data active = inhibition above about 60%
Target sequence (Q8TCT1 whole entry, looked up): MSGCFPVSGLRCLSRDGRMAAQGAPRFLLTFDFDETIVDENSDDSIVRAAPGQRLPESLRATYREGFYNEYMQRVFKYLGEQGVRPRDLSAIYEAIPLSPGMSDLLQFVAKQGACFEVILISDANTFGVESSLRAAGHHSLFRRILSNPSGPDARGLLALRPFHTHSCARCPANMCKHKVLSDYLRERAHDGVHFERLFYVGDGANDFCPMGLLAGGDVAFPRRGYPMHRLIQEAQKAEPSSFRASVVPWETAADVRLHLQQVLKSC
RGS4 act: potentiators or activators of RGS4; HEK293 M3R/inducible RGS4, carbachol calcium flux Fluo4; stronger effect = lower value; B-score at 10 µM; 310,000 tested, 0.92% active; AID 463111;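 active = B-score of the integrated calcium signal more than 4 SD below the library mean, with starting fluorescence not abnormally high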;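 note: negative B-score means reduced calcium response which marks RGS4 activation or potentiation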
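Detection: kinetic calcium fluorescence imaging with Fluo4-AM dye, 2 µM / Material: HEK293 cells with stable M3R and inducible RGS4 / Schedule: recording 10 s baseline at 1 Hz, 100 s post-agonist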
MrgX1 antag: blocks BAM8-22 activation of human MrgX1 receptor. AID 588676. MRGX1-HEK293 calcium flux, Fluo-4, BAM8-22 antagonism; stronger effect = lower value. B-score at 10 µM. Q96LB2. 310,000 tested, 1.3% active;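 active = calcium-response B-score plate-corrected more than 3 library SD below zero, starting fluorescence within 5 deviations, no agonist response on first addition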;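 note: peak minus trough fluorescence over baseline after final BAM8-22 challenge near maximal dose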
MrgX1 agonist: agonists of human MrgX1 receptor; MrgX1-HEK293 cells, Fluo-4 calcium fluorescence, agonist mode; stronger effect = higher value; AID 588627; Q96LB2; 310,000 tested, 0.44% active; B-score at 10 µM;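 active = calcium response B-score plate-corrected fluorescence ratio at least 3 library SD, with starting fluorescence B-score inside 5 SD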
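Material: MrgX1-expressing HEK293 cells; input: 15,000 cells per well; doses: test compound given as first of three sequential additions; schedule: overnight plating before 1 h dye loading; technique: Fluo-4 NW calcium-flux fluorescence, kinetic read; evaluation: baseline-normalised fluorescence change ratio, B-scored; control set: plate-wise positive and negative controls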
RGS4 inh: inhibitors of human RGS4 | B-score at 10 µM | HEK293 M3R/RGS4 inducible, Fluo-4 calcium flux; stronger effect = higher value; triggered by carbachol at its EC20 | 310,000 tested, 0.45% active | AID 463165;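 active = B-score, a plate-corrected calcium signal, over three deviations above library mean, with baseline fluorescence within five deviations of library mean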;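 note: RGS4 expression induced by doxycycline in cells with stable M3 receptor; B-score is computed from the integrated fluorescence ratio over baseline after carbachol; higher B-score means a larger calcium signal and so more RGS4 inhibition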
Active calls of the source: *; i = inactive; · = not tested or not shown. Shown are actives, neighbours in structure and some others; about 4.5% of the full set was active somewhere.

SMILES	MrgX1 allo act	PHOSPHO1 inh	RGS4 act	MrgX1 antag	MrgX1 agonist	RGS4 inh
CCOC(=O)C1=C(C)NC(C)=C(C(=O)OC)C1c1cccc([N+](=O)[O-])c1 (stereo not drawn)	i	13.3	i	i	i	i
Cn1cccc1CC(=O)N/N=C\c1ccccc1	i	35.7	i	i	i	i
Cc1nc(C2CCC3C4CCC5=CC(=O)CC[C@]5(C)C4CC[C@]23C)cs1 (stereo partly drawn)	i	15.8	-10.2*	i	i	i
Cc1c(-n2cc(C(=O)c3cc(Cl)ccc3O)cc(C#N)c2=O)c(=O)n(-c2ccccc2)n1C	7.82*	-16.4	i	i	i	i
c1ccc(CN2CN=C(Nc3nc4ccccc4s3)NC2)cc1	i	13.3	i	i	i	i
S=c1[nH]nc(CSc2nc3ccccc3s2)o1	i	105.3*	i	i	i	i
Oc1c(Br)cc(Br)cc1C=NCc1ccccc1	i	48.0	i	i	i	i
COc1ccccc1N=c1oc2cc(O)ccc2cc1C(N)=O	i	20.8	i	i	i	i
Cc1cc2c(cc1S(=O)(=O)CCC(=O)N1CC(C)CC(C)C1)OCC(=O)N2 (stereo not drawn)	i	28.1	i	i	i	i
C=CCOC(=O)C1=C(C)NC(SCC(=O)Nc2nccs2)=C(C#N)C1c1ccc(Cl)cc1 (stereo not drawn)	i	66.7*	i	i	i	i
CCN1C(=O)CS/C1=N\S(=O)(=O)c1ccccc1	i	15.7	i	i	i	i
COc1cc(NC(=O)c2oc3ccccc3c2C)ccc1NC(=O)c1ccco1	i	26.1	i	i	i	i
CC(C)(C)n1nc2c(c1NC(=O)c1cccc(Cl)c1)CS(=O)(=O)C2	i	64.9*	i	i	i	i
COc1ccc(C(CNC(=O)C(=O)Nc2ccc3c(c2)OCCO3)N2CCN(C)CC2)cc1 (stereo not drawn)	i	·	i	i	i	i
COc1ccc(C(CNC(=O)c2cccc(S(=O)(=O)NCc3ccccc3)c2)N2CCOCC2)cc1 (stereo not drawn)	i	·	i	i	i	i
COc1cc(C(=O)N/N=C/c2ccc3c(c2)c2ccccc2n3C)ccc1O	i	42.7	i	i	i	i
CCC[N+]1(CC#CC(O)(c2ccccc2)C2CCCCC2)CCCCC1 (stereo not drawn)	i	-8.5	-8.15*	i	i	i
O=C(Cc1cccs1)Nc1ccc(-c2nnn(CC(=O)N3CCOCC3)n2)cc1	i	3.0	i	-6.39*	i	i
NC(N)=N/N=C/c1ccc(OS(=O)(=O)c2ccccc2)cc1	i	32.2	-8.4*	i	30.2*	i
CN1CCN(/N=C/c2ccc(N(c3ccccc3)c3ccccc3)cc2)CC1	i	37.8	-7.85*	i	i	i
O=C(Nc1ccccn1)C1CCCN1S(=O)(=O)c1ccc(Cl)cc1 (stereo not drawn)	i	31.8	i	i	i	i
COC(=O)C1=C(C(=O)OC)SC(=C2C(=S)C(C)(C)N(C(=O)CC(C)C)c3ccccc32)S1	i	84.2*	i	i	i	i
CC(NC(=O)Cn1cc(C(F)(F)F)ccc1=O)c1ccc(F)cc1 (stereo not drawn)	6.91*	-18.3	i	i	i	i
CCCCN(c1ccccc1)S(=O)(=O)c1cccc2cccnc12	i	37.0	i	i	i	i
Cc1cc(/C=c2\sc3nc4ccccc4n3c2=O)c(C)n1-c1ccc(C(=O)O)cc1	·	6.2	-7.34*	·	·	i
SMILES	MrgX1 allo act	PHOSPHO1 inh	RGS4 act	MrgX1 antag	MrgX1 agonist	RGS4 inh
O=C(Nc1ccccc1C(=O)N1CCCC1)c1ncoc1-c1cccc(Cl)c1	i	10.3	i	i	i	i
Cc1ccccc1OCCC(=O)Nc1ccc2c(C)cc(=O)oc2c1	i	-5.4	i	i	i	i
Cc1ccc(S(=O)(=O)CCC(=O)c2cccc([N+](=O)[O-])c2)cc1	i	-19.5	i	i	33*	i
CSc1nnc(CCNS(=O)(=O)c2ccccc2Br)n1C	i	10.3	i	i	i	i
Cc1coc2c(C)c3oc(=O)c(CCC(=O)NCCN4CCOCC4)c(C)c3cc12	i	44.7	-7.02*	i	i	i
Cc1cc(N2CCCC2)nc(N2C3CCC2CC(O)(c2ccc(F)cc2)C3)n1 (stereo not drawn)	7.98*	47.7	i	i	i	i
